Data on 14 compounds can be found in ChEMBL document CHEMBL1132942, “Quinolones: novel probes in antifilarial chemotheraphy” (2000).

The test system of assay [1] is Acanthocheilonema viteae. Put plainly: (§1) Tested in vivo for Acanthocheilonema viteae at 200 mg/kg X 5 days(perorally). The assay is classed as functional. To be noted: route oral. The gist of the method:
(§2)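 A. viteae transmitted to male M. coucha (6 weeks old) via vector tick Ornithodorus moubata. Test agents given orally at 200 mg/kg daily for five consecutive days. Micro- and macrofilaricidal activity assessed per earlier-described methods.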

The nature of assay [2]: Tested in vivo for sterilization of female worms. The assay is classed as functional, Acanthocheilonema viteae. Further details: concentration or dose not given beside the values.
For assay [3], the system named is Acanthocheilonema viteae. The assay is described as §1. Format: functional. The following applies: route oral. The gist of the method:
as §2
The source holds these as a separate data set.

For `CCCCCCCCNC(=O)c1cnc2c(F)cccc2c1O`, the figures for the Reduction in assay [1], in assay [2] and in assay [3] were 47%, 25% and 37%, respectively.
The corresponding values for `O=C(NC1CCCCC1)c1cnc2ccc(F)cc2c1O` are 31%, 36% and 50%.
The corresponding values for `CCN(CC)CCCC(C)NC(=O)c1cnc2cc(Cl)c(F)cc2c1O` (stereo unspecified) are 0%, 0% and 60%.
Take `O=C(NC1CCCCC1)c1cnc2ccccc2c1O`: the Reduction is on record as 100% in assay [1] and 90% in assay [3].
Regarding `O=C(NC1CCCCC1)c1cnc2ccc([N+](=O)[O-])cc2c1O`, the Reduction stood at 0% in assay [1], 0% in assay [2] and 54% in assay [3].
Regarding `CCCCCCCCNC(=O)c1cnc2c(C)cccc2c1O`, the results for the Reduction in assay [1], in assay [2] and in assay [3] were 0%, 0% and 17%, respectively.
In the case of `CCCCCCCCNC(=O)c1cnc2ccccc2c1O`, the Reduction in assay [1] is 0%; in assay [2] it was 0%; in assay [3], 25%.
In the case of `CCCCCCCCNC(=O)c1cnc2ccc(Cl)cc2c1O`, the Reduction is on record as 50% in assay [1], 0% in assay [2] and 30% in assay [3].
Taken in the same sequence, the figures for `CCN(CC)CCCC(C)NC(=O)c1cnc2ccc([N+](=O)[O-])cc2c1O` (stereo unspecified) were 0%, 0% and 54%.
Taken in the same sequence, the figures for `O=C(NC1CCCCC1)c1cnc2cc([N+](=O)[O-])ccc2c1O` were 80%, 0% and 24%.
The corresponding values for `CCCCCCCCNC(=O)c1cnc2ccc(F)cc2c1O` are 0%, 0% and 48%.
Turning to `CCCCCCCCNC(=O)c1cnc2ccc([N+](=O)[O-])cc2c1O`, the values for the Reduction in assay [1], in assay [2] and in assay [3] were 38%, 100% and 40%, respectively.
On to `Cc1cccc2c(O)c(C(=O)NC3CCCCC3)cnc12`, for which the Reduction in assay [1] is reported as 0%; in assay [2] it was 0%; in assay [3] it was 54%.
As for `CCN(CC)C(=O)N1CCN(C)CC1.O=C(O)CC(O)(CC(=O)O)C(=O)O` [DIETHYLCARBAMAZINE CITRATE], the results for the Reduction in assay [1], in assay [2] and in assay [3] were 0%, 0% and 90%, respectively.
